Each structure is given as a SMILES string. Active and inactive are the calls of the source.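 Rule for the calls: active = IC50 at or below 1000 nM for PAD4 enzyme inhibition; inactive = IC50 above 1000 nM.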

This experiment concerns the target Protein-arginine deiminase type-4 (Homo sapiens) (UniProt Q9UM07). Briefly: recombinant human PAD4 inhibitors – biochemical, BAEE substrate, citrulline absorbance, 0-6 µM range, late-stage follow-up (AID 588419). The note with it: recombinant PAD4, BAEE citrulline colorimetric absorbance. The essentials:
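System: recombinant PAD4 enzyme; Amount: 0.2 µM PAD4; Medium: Tris-HCl pH 7.6, CaCl2, DTT; Timing: 15 min compound-enzyme preincubation, then 15 min substrate reaction, both 37 °C; Measured by: colorimetric absorbance at 540 nm, diacetyl monoxime/thiosemicarbazide color reagent; Read-out: IC50 from citrulline formation, quantified via citrulline standard curve; Repeats: duplicates.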

Sequence of Protein-arginine deiminase type-4 (Homo sapiens) (Q9UM07 whole entry, looked up): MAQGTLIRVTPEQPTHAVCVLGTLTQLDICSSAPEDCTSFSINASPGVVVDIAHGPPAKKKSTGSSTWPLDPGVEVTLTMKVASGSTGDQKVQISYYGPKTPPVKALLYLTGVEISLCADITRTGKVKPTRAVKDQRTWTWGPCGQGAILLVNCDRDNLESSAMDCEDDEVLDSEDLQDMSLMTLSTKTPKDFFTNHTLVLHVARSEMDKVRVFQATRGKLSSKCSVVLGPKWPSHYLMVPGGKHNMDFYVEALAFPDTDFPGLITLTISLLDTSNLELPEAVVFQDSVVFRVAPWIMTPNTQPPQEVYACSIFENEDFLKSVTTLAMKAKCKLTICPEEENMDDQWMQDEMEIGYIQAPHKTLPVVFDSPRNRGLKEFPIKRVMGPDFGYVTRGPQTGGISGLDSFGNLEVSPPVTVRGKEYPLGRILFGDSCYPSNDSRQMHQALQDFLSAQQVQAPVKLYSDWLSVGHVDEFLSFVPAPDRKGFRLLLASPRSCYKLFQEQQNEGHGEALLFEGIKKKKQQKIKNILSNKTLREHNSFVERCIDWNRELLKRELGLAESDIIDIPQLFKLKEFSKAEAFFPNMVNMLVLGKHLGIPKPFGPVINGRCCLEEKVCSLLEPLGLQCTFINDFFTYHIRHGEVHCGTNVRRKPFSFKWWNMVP

As for `COC1=C(I)C(=O)c2nc(C#N)ccc2C1=O`, the IC50 entry was “inactive”.

The values are drawn from PubChem BioAssay AID588419 (The Scripps Research Institute Molecular Screening Center, 2011).
